Measurements: ChEMBL document CHEMBL3272018, “Synthesis of aziridinylallylaminophosphine oxides and sulfides as potential adjuvant cancer chemotherapeutic agents” (J Med Chem, 1976)
Activity calls are given as the source filed them. The rule behind the calls is not given here.

Columns and labels:
W256 [1] = experiment: Antitumor activity against cytoxan-resistant rat Walker 256 cells intramuscularly allografted in rat assessed as survival rate at 0.25 mg/kg, qd administered for 5 days; assay type: functional, organism-based; design: dose 0.25 mg/kg
Outline: (§1)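 Rats bearing Walker 256 carcinoma as a solid tumor; lines 1-8 use a cytoxan-resistant Walker 256 subline. Dosed once daily for 5 days. Treated (T) and untreated control (C) groups are compared, and the response is given as T/C percentage, reflecting increase in survival time. Host weight change is the average weight change of the test group minus that of the controls, in grams.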

Rattus norvegicus [2] = experiment: Toxicity in rat allografted with rat Walker 256 cells intramuscularly assessed as change in body weight at 0.062 mg/kg, qd administered for 5 days; assay type: organism-based; design: dose 0.062 mg/kg, route intramuscular; settings: in vivo, im, 120 h
Outline: (§2)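 Walker 256 carcinoma solid-tumour system in rats (parent line, or the line resistant to cytoxan). Dosing was one injection per day for 5 days. Toxicity was taken as the average net body-weight change of the treated group minus the average net weight change of the untreated tumour-bearing controls, in grams.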

W256 [3] = experiment: Antitumor activity against cytoxan-resistant rat Walker 256 cells intramuscularly allografted in rat assessed as tumor growth inhibition at 2 mg/kg, qd administered for 5 days relative to control; assay type: functional; settings: W256, im, 120 h, route intramuscular, read-out: TGI
Outline: (§3)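 Dosed once daily for 5 days. Response is tumor progression in treated (T) versus untreated control (C) animals, expressed as T/C percentage. Host weight change is reported as the average net weight change of the test group minus that of the controls, in grams.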

W256 [4] = experiment: Antitumor activity against rat Walker 256 cells intramuscularly allografted in rat assessed as survival rate at 0.031 mg/kg, qd administered for 5 days; assay type: functional, organism-based; design: dose 0.031 mg/kg; outline: as §1
Rattus norvegicus [5] = experiment: Toxicity in rat allografted with rat Walker 256 cells intramuscularly assessed as change in body weight at 2 mg/kg, qd administered for 5 days; assay type: organism-based; design: dose 2 mg/kg, route intramuscular; settings: in vivo, im, 120 h; outline: as §2
W256 [6] = experiment: Antitumor activity against rat Walker 256 cells intramuscularly allografted in rat assessed as survival rate at 0.062 mg/kg, qd administered for 5 days; assay type: functional, organism-based; design: dose 0.062 mg/kg; outline: as §1
W256 [7] = experiment: Antitumor activity against rat Walker 256 cells intramuscularly allografted in rat assessed as tumor growth inhibition at 0.25 mg/kg, qd administered for 5 days relative to control; assay type: functional; settings: W256, im, 120 h, route intramuscular, read-out: TGI; outline: as §3
W256 [8] = experiment: Antitumor activity against rat Walker 256 cells intramuscularly allografted in rat assessed as survival rate at 0.5 mg/kg, qd administered for 5 days; assay type: functional, organism-based; design: dose 0.5 mg/kg; outline: as §1
Rattus norvegicus [9] = experiment: Toxicity in rat allografted with cytoxan-resistant rat Walker 256 cells intramuscularly assessed as change in body weight at 0.5 mg/kg, qd administered for 5 days; assay type: organism-based; design: dose 0.5 mg/kg, route intramuscular; settings: in vivo, im, 120 h; outline: as §2
[10] = Therapeutic index, ratio of LD50 for rat allografted with rat Walker 256 cells to ED10 for antitumor activity against rat Walker 256 cells intramuscularly allografted in rat; assay type: cell-based; settings: read-out: TI
Outline: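 Therapeutic index is LD50/ED10 in the Walker 256 solid tumour system. ED10 is the dose giving a 10% tumour weight reduction, with values extrapolated from dose-response data.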

W256 [11] = experiment: Antitumor activity against rat Walker 256 cells intramuscularly allografted in rat assessed as tumor growth inhibition at 0.031 mg/kg, qd administered for 5 days relative to control; assay type: functional; settings: W256, im, 120 h, route intramuscular, read-out: TGI; outline: as §3
Rattus norvegicus [12] = experiment: Toxicity in rat allografted with cytoxan-resistant rat Walker 256 cells intramuscularly assessed as change in body weight at 0.25 mg/kg, qd administered for 5 days; assay type: organism-based; design: dose 0.25 mg/kg, route intramuscular; settings: in vivo, im, 120 h; outline: as §2
Musca domestica = experiment: Toxicity in male house fly assessed as lowest dose required to cause complete sterility administered in food; assay type: organism-based; settings: in vivo, po
[13] = Therapeutic index, ratio of LD50 for rat allografted with cytoxan-resistant rat Walker 256 cells to ED10 for antitumor activity against rat Walker 256 cells allografted in rat; settings: read-out: TI
Outline: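 Therapeutic index is LD50/ED10 in cytoxan-resistant Walker 256 solid tumour in rats. ED10 is the dose giving a 10% reduction, extrapolated from dose-response data.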

Rattus norvegicus [14] = experiment: Toxicity in rat allografted with cytoxan-resistant rat Walker 256 cells intramuscularly assessed as change in body weight at 1 mg/kg, qd administered for 5 days; assay type: organism-based; design: dose 1 mg/kg, route intramuscular; settings: in vivo, im, 120 h; outline: as §2
W256 [15] = experiment: Antitumor activity against cytoxan-resistant rat Walker 256 cells intramuscularly allografted in rat assessed as survival rate at 0.5 mg/kg, qd administered for 5 days; assay type: functional, organism-based; design: dose 0.5 mg/kg; outline: as §1
W256 [16] = experiment: Antitumor activity against cytoxan-resistant rat Walker 256 cells intramuscularly allografted in rat assessed as survival rate at 1 mg/kg, qd administered for 5 days; assay type: functional, organism-based; design: dose 1 mg/kg; outline: as §1
Rattus norvegicus [17] = experiment: Toxicity in rat allografted with rat Walker 256 cells intramuscularly assessed as change in body weight at 1 mg/kg, qd administered for 5 days; assay type: organism-based; design: dose 1 mg/kg, route intramuscular; settings: in vivo, im, 120 h; outline: as §2
W256 [18] = experiment: Antitumor activity against cytoxan-resistant rat Walker 256 cells intramuscularly allografted in rat assessed as tumor growth inhibition at 0.25 mg/kg, qd administered for 5 days relative to control; assay type: functional; settings: W256, im, 120 h, route intramuscular, read-out: TGI; outline: as §3
W256 [19] = experiment: Antitumor activity against rat Walker 256 cells intramuscularly allografted in rat assessed as tumor growth inhibition at 0.5 mg/kg, qd administered for 5 days relative to control; assay type: functional; settings: W256, im, 120 h, route intramuscular, read-out: TGI; outline: as §3
[20] = Toxicity in rat allografted with rat Walker 256 cells intramuscularly; assay type: organism-based

Structure (SMILES): C=CCN(CC=C)P(=O)(N1CC1)N1CC1
- Activity (W256 [1]): Active
- Activity (Rattus norvegicus [2]): -5 g
- inhibition in vivo at 2 mg/kg (W256 [3]): 9%
- Activity (W256 [4]): Active
- Activity (Rattus norvegicus [5]): -44 g
- Activity (W256 [6]): Active
- inhibition in vivo at 0.25 mg/kg (W256 [7]): 0%
- Activity (W256 [8]): Active
- Activity (Rattus norvegicus [9]): -13 g
- selectivity ratio [10]: 10
- inhibition in vivo at 0.031 mg/kg (W256 [11]): 24%
- Activity (Rattus norvegicus [12]): 0 g
- Activity (Musca domestica): 0.1%
- selectivity ratio [13]: 2.5
- Activity (Rattus norvegicus [14]): -13 g
- Activity (W256 [15]): Active
- Activity (W256 [16]): Active
- Activity (Rattus norvegicus [17]): -26 g
- inhibition in vivo at 0.25 mg/kg (W256 [18]): 60%
- inhibition in vivo at 0.5 mg/kg (W256 [19]): 0%
- LD50 [20]: 5 mg/kg
